According to ChEMBL document CHEMBL4513216, “Probing the Open Global Health Chemical Diversity Library for Multistage-Active Starting Points for Next-Generation Antimalarials” (ACS Infect Dis, 2020):

Assay: Toxicity liver stage against HepG2, at 10uM
Format: cell-based
Design: test concentration 10 uM, cell line HepG2-A16-CD81EGFP
Settings: human, HepG2-A16-CD81EGFP cells; read-out: INHIBITION
Outline: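 Uninfected HepG2-A16-CD81EGFP cells, 3 × 10^3 per well, 1536-well, plated on prespotted compound at 10 μM final, parasite-free screening media added to match infected plates; puromycin 10 μM positive, DMSO 0.5% negative; run in parallel with 48 h PbLuc assay at 37 °C, 5% CO2; viability by CellTiter-Glo luminescence, normalized to controls.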

SMILES	cytotoxicity at 10 µM [%]
CC(C)c1nnc(NC(=O)CCC(=O)NCC2CCCO2)s1 (stereo not given)	-9.58
CN1CCOC[C@H]1c1nc(-c2ccncc2)c[nH]1	2.23
Cc1ccc(S(=O)(=O)NC[C@H]2OC[C@@H](NCc3cccs3)[C@@H]2O)cc1	-3.24
Cc1ccn2c(=O)cc(CSCC(=O)Nc3nnc(C(C)C)s3)nc2c1	-8.93
CCc1ccccc1NCc1nc2[nH]c(C)c(C)c(=O)n2n1	7.98
COC(=O)CSc1nnc(CCNC(=O)OC(C)(C)C)o1	4.34
COc1ccc2c3c1CN(C(C)=O)CC3=CC(C)(C)CO2	10.1
COC1CN(C(=O)OCC(C)C)CCC(=O)N(C)c2ccccc21 (stereo not given)	-0.321
Cc1cccc2c1ccn2CC(=O)NC[C@@H]1CCCN2CCCC[C@H]12	3.14
O=C(Nc1cccnc1-n1cc(Cl)cn1)C1CCCCC1	-39
Cc1nn(C)c(C)c1C1SCC(=O)Nc2c1c(O)nn2C(C)C (stereo not given)	-6.82
COc1ccc(-c2n[nH]c(C)c2CC(=O)NCC2CCOCC2)cc1	-4.28
CSc1ccc(C2SCC(=O)Nc3c2c(=O)[nH]n3C2CCOCC2)cc1 (stereo not given)	-14.9
O=C(Nc1ccc(Br)cc1F)c1ccc(N2CCOCC2)nn1	22.4
Cc1ccccc1-c1csc2c(=O)[nH]c(N3CCCC(C(=O)O)C3)nc12 (stereo not given)	-3.16
Cn1cnc(S(=O)(=O)NCC(C)(O)c2ccc3c(c2)OCO3)c1 (stereo not given)	-4.44
COCC(=O)N1CC[C@H]2[C@H]1CCN2CC(C)C	1.18
CCN1CC2(CC1=O)CN(C(=O)C(C)C)CCN(S(=O)(=O)CC)C2 (stereo not given)	16
Cc1nc(Nc2ccc(Cl)cn2)sc1C(=O)NCCCN1CCCCC1	1.66
O=c1[nH]c2c(c(=O)n1C1CCCCC1)CCC2NCc1ccccc1 (stereo not given)	-5.43
CC(C)n1c(=O)c2sccc2n(CC(=O)Nc2ccccc2)c1=O	8.02
CCc1noc(C2CCCCN2C(=O)c2cc(C)n(C)n2)n1 (stereo not given)	11.2

SMILES	cytotoxicity at 10 µM [%]
CN1CCNCC(Cc2cnc3ccccc3c2)C1 (stereo not given)	-12.4
NC(=O)c1cccc(C2CCN(c3ncccn3)CC2)n1	0.00505
CC(C)CN1CCCC1c1cc[nH]n1 (stereo not given)	9.95
Nc1nccc(C2CCCCN2Cc2cccc(F)c2)n1 (stereo not given)	-4
Cn1cc(CN2CCc3nc(-c4ccccn4)nc(O)c3C2)cn1	-3.81
Cc1nc(Nc2nccs2)cc(C2CCCN2C2CCOCC2)n1 (stereo not given)	-7.08
COCC(C)N1CCN(CCc2ccc3c(c2)CCO3)CC1 (stereo not given)	4.16
COCCNc1nnc(S(=O)(=O)CCC(C)(C)C#N)s1	10.7
CCN(CC)CC(=O)N1CCN(CCc2ccncc2)CC1	-44.7
CCOc1ncccc1NC(=O)N1CCOCC1C (stereo not given)	10.3
CN(C)c1ccc(C(=O)NCc2cccnc2-n2cncn2)cc1F	2.84
CNS(=O)(=O)c1cccc(C(C)NCc2cccc(C)c2C)c1 (stereo not given)	9.44
O=C(NCc1ccccc1CN1CCC(O)CC1)Nc1ccccn1	8.52
COCCN(Cc1ccc(F)cc1Cl)C(=O)c1ccccn1	11.8
Cn1ncnc1CNc1ccc2c(c1)N(C(=O)OC(C)(C)C)CCC2	6.37
Cc1ccoc1C(=O)NCCOc1ncc(Cl)cc1Cl	3.02
CCSCc1cccc(NC2CCN(C)C2=O)c1 (stereo not given)	1.18
CCCN(Cc1ccc(C#N)cc1)Cc1nnsc1Cl	-58.4
CCCc1nc(CNc2cc(CS(C)(=O)=O)ccc2Cl)no1	-2.07
CC(C)Nc1cccc(CNC(=O)N2CCC[C@@H]2CO)c1	1.96
Cc1cscc1C(=O)Nc1cc(CSCCO)ccn1	-25.5
CC(C)c1ccc(CNC(C)c2ccc(S(=O)(=O)N(C)C)cc2)cc1 (stereo not given)	32.6

SMILES	cytotoxicity at 10 µM [%]
Cc1csc(C(C#N)C(=O)NCc2ccccc2)n1 (stereo not given)	4.02
CS(=O)(=O)c1ccc(C(=O)NCc2nc3cc(F)ccc3[nH]2)cc1	-3.34
CC(C)CSCCCNC(=O)C1CCC1	-4.47
CC(=O)N(C)Cc1ccccc1NC(=O)N(C)CCc1cccs1	-10.4
COCC(C)N(C)C(=O)NC1CCN(c2ncccn2)CC1 (stereo not given)	-12.5
CS(=O)(=O)Cc1nc(CN2CCC(C(F)(F)F)CC2)cs1	-10.9
Cn1ccnc1C(=O)NC[C@H]1OC[C@@H]2CCN(S(C)(=O)=O)C[C@@H]21	-101
CCS(=O)(=O)N1CCCn2nnc(CNC(C)=O)c2C1	-113
O=C(CC1CC1)N1CCC2(CCCN(c3ncccn3)C2)CC1	-71
C=C(C)COc1cccc(C(=O)N2CCC3(CCOCC3)CC2)c1	-47.1
Cc1cc(NC(=O)CNCc2csc(-c3cnccn3)n2)ccc1Cl	-3.52
Cc1cc(N2CCN(C(=O)Cc3ccc4c(c3)OCO4)CC2)cc(C)n1	-18
c1csc(CN2CCCN(c3ccc(Cn4ccnc4)cn3)CC2)c1	-18.2
Cc1n[nH]c(C)c1CCC(=O)NCC1COc2ccccc2C1 (stereo not given)	-40.2
Cc1ncsc1C(=O)NCc1cccnc1N(C)CCc1ccccn1	-14.5
CC(=O)c1ccc(CN2CC(Oc3ccccc3C)C2)cc1	-4.73
COc1ccc(F)c(CN2CCCC(O)(CNCc3ccon3)C2=O)c1 (stereo not given)	53.6
CN1CCN(C(=O)NCCc2ccc(F)cc2)[C@H]2CS(=O)(=O)C[C@H]21	10.8
CCN1CC2(CCN(C(=O)C(C)Oc3ccc(F)cc3F)CC2)OC1=O (stereo not given)	-1.98
O=C1NCCN2CCN(Cc3ccc(Cl)c(Cl)c3)CC12 (stereo not given)	-4.92
Nc1nccc(N2CCNC(C(=O)NCc3ccccn3)C2)n1 (stereo not given)	-48.5
Cc1cc(F)ccc1S(=O)(=O)N1C[C@@H](C)[C@@](C)(O)C1	-7.25

SMILES	cytotoxicity at 10 µM [%]
O=c1cc(C2CCNCC2)nc(Cc2cccc(Cl)c2)[nH]1	-0.869
O=C(C1CC1)N1CCc2c(ncnc2NCCc2nc3c(s2)CCC3)C1	-1.05
CCCN1CCC(N2CCC(Cn3cc(C4CC4)nn3)CC2)CC1	-1.98
O=C(Nc1ccc(I)cc1C(=O)NCCN1CCOCC1)c1ccco1	0.512
CC(=O)Nc1ccc(CNC(=O)CNCc2snnc2C)cc1	8.43
CCn1ccnc1CN(C)c1cc(C2CC2)ncn1	-47.9
CN(Cc1nc(Cc2ccccc2F)no1)CC1Cc2ccccc2O1 (stereo not given)	-5.19
Cc1nc(N2CCC(C(O)c3nccn3C)CC2)c2c(C)noc2n1 (stereo not given)	7.54
CCc1ccc(NC(=O)CCN2CC(n3nc(C)cc3C)C2)cc1	-8.03
O=C(NCC(F)F)c1ccc(S(=O)(=O)NCCc2ccncc2)cc1	-7.88
C=C(C)COc1cccc(CNCCc2nc(N)cc(O)n2)c1	-47.1
CCC(O)Cn1cc(C2=CCN(Cc3cc(O)nc(C)n3)CC2)cn1 (stereo not given)	-9.2
CCn1c(C2CCNCC2)nn(CCCc2ccccc2)c1=O	1.4
COCc1cc(O)nc(C2CCCN(Cc3cc(OC)ccc3F)C2)n1 (stereo not given)	4.42
Cc1ccc(CCC(=O)N2CCC(Nc3cccnn3)CC2)cc1	-5.36
COCCN1CCC(CNC(=O)C2(c3ccc(Br)cc3)CCCC2)C1 (stereo not given)	-5.3
O=C1NCCN1C1CCN(Cc2coc(-c3ccc(F)cc3)n2)CC1	-3.52
Cn1cc(CN2CCCN(C(=O)c3ccc4ccccc4n3)CC2)cn1	-1.9
Cc1noc(C)c1CCC(=O)N1CCCN(Cc2cccs2)CC1	-3.39
Cc1ccc(-c2nnc(CN3CCn4c(nnc4C4CC4)C3)o2)cc1	-6.37
COc1c(C2CCCN2Cc2nc(C3CC3)no2)c(C)nn1C (stereo not given)	-1.79
COc1cc(Cl)ccc1C(=O)NCc1nncn1C	-4.35

SMILES	cytotoxicity at 10 µM [%]
Cc1ccc(N(C)S(=O)(=O)c2cc(C(=O)O)cs2)cc1	0.0898
CCOc1ccc(Cl)c(C(=O)N2CCN(c3cnccn3)CC2)n1	-4.89
CC(C)c1n[nH]c(C2CN(C(=O)c3csnn3)CCO2)n1 (stereo not given)	-4.89
COc1cc(C)ccc1OCCC(=O)N1CCCC1Cn1cccn1 (stereo not given)	-7.81
Cn1ncc2c(=O)[nH]c(CN3CCC(Cc4ccccc4)CC3)nc21	-2.28
CCN(CC)C(=O)Cn1ccc2cc(NC(=O)C3CC3)ccc21	-3.87
Cc1nc(-c2ccsc2)ccc1C(=O)NCCC1CCCO1 (stereo not given)	-9.75
Cc1nccn1C1CCCN(C(=O)c2cc(O)nc3ccccc23)C1 (stereo not given)	-6.9
CCCc1n[nH]c(C2CN(Cc3nnc(C4CC4)o3)CCO2)n1 (stereo not given)	-20.2
CN(CC1CCCCC1)C(=O)c1ccc(-n2ncc(C#N)c2N)cc1	0.347
COc1ccc(CN2CCc3sccc3C2C)cc1CN1CCOCC1 (stereo not given)	-0.782
COc1cc(CNCC(C)O)cc(Cl)c1OCc1ccc(C)cc1 (stereo not given)	-5.23
c1csc(-c2noc(C3CN(Cc4ccc5c(c4)CCO5)C3)n2)c1	-8.2
CCN1CCO[C@@H]2CN(C(=O)c3ccc4[nH]ccc4c3)CC[C@@H]2C1	-116
O=C(Cc1ccsc1)N1C[C@@H]2OCCN(c3cnccn3)[C@@H]2C1	11.6
CCCC(=O)Nc1ccc2c(c1)C1(CCOCC1)CN2CCOC	-104
CO[C@H]1CCN(S(=O)(=O)c2cccnc2)[C@@H]2CN(CC3CC3)C[C@H]12	-73.5
CN(C)Cc1cnc2n1CCN(C(=O)Cc1ccc(F)cc1)CC2	-8.96
O=C(c1ccccc1)N1C[C@@H]2CCCO[C@@H]2[C@H](N2CCCC2)C1	-2.02
Cc1ccc(C(=O)N2C[C@@H]3CCCO[C@@H]3[C@H](N3CCOCC3)C2)cn1	-3.4
CN(C)C(=O)Cn1c2c(ccc1=O)CCN(Cc1cnn(C)c1)CC2	0.886
Cc1cc(C(=O)N2C[C@@H]3C(CN(C)CCCn4cccn4)[C@@H]3C2)c(C)o1 (stereo not given in full)	-55.4
